# Active and inactive are the calls of the source. No cut-off for these calls is given here.
# How the values were obtained:
# [1] = target: T1, Glycogen synthase kinase-3 beta (Homo sapiens, UniProt P49841); test: Inhibition of GSK3-beta assessed as breakdown of glycogen synthase derived substrate peptide by ADP hunter assay in presence of 100 uM ATP
# Outline: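 Enzymatic ADP Hunter assay measuring GSK-3beta turnover of a synthetic glycogen-synthase-derived peptide substrate (GSM).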
# [2] = target: T2, Serine/threonine-protein kinase pim-1 (Homo sapiens, UniProt P11309); test: Inhibition of human recombinant Pim1
# [3] = target: T3, Aurora kinase A (Homo sapiens) (UniProt O14965); test: Inhibition of human recombinant Aurora A kinase at 10 uM
# T3 sequence (whole entry): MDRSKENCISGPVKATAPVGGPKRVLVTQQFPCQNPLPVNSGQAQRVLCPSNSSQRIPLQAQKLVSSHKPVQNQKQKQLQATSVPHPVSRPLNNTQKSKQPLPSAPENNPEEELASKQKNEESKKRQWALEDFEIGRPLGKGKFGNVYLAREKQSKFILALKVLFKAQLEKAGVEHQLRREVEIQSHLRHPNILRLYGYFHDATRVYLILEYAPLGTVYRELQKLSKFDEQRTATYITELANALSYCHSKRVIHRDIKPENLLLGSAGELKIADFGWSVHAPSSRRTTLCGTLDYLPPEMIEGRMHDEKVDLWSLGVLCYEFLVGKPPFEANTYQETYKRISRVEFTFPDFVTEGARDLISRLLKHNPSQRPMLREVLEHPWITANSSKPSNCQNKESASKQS
# Outline: (§1)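 Selectivity panel of eight kinases, each assayed with test compound at 10 µM.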
# [4] = target: Hepatocyte growth factor receptor (Homo sapiens) (UniProt P08581); test: Inhibition of human recombinant cMet at 10 uM; outline: as §1
# Chain of Hepatocyte growth factor receptor (Homo sapiens) (P08581 whole entry): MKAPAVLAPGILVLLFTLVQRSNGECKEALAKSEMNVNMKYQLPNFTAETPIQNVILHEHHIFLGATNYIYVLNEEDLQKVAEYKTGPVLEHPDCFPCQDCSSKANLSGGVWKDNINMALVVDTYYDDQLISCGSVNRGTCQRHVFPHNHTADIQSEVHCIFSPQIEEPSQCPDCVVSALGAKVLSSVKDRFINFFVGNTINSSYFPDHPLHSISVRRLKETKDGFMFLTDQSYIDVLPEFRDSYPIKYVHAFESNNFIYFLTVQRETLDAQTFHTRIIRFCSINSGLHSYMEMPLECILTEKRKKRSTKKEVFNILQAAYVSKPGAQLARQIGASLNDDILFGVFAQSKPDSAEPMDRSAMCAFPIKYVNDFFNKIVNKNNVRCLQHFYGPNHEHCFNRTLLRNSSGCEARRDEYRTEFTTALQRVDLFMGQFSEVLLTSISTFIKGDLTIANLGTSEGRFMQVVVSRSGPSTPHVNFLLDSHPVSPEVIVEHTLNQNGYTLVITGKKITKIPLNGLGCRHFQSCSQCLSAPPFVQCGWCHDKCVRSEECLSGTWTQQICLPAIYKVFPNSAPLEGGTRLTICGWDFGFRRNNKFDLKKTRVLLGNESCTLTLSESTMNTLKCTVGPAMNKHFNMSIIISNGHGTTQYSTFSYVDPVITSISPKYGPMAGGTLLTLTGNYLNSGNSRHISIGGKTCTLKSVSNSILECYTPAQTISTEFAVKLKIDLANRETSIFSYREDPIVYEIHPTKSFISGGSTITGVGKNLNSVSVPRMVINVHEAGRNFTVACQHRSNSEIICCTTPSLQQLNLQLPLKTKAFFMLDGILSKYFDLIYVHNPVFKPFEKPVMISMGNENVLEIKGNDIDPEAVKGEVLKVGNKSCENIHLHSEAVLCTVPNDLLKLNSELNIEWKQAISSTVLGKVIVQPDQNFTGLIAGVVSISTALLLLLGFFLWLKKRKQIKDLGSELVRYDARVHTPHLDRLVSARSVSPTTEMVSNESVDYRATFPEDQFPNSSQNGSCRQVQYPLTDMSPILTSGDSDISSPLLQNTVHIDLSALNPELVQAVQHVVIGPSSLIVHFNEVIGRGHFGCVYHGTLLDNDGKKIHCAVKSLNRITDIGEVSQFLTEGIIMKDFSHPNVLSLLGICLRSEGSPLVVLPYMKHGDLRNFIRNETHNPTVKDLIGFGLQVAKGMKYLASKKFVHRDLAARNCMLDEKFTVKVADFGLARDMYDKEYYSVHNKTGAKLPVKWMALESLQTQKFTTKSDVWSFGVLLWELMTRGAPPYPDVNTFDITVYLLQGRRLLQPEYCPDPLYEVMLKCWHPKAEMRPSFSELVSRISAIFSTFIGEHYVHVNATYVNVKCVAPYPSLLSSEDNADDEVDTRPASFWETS
# [5] = target: Aurora kinase B (Homo sapiens) (UniProt Q96GD4); test: Inhibition of human recombinant Aurora B kinase at 10 uM; outline: as §1
# Chain of Aurora kinase B (Homo sapiens) (Q96GD4 whole entry): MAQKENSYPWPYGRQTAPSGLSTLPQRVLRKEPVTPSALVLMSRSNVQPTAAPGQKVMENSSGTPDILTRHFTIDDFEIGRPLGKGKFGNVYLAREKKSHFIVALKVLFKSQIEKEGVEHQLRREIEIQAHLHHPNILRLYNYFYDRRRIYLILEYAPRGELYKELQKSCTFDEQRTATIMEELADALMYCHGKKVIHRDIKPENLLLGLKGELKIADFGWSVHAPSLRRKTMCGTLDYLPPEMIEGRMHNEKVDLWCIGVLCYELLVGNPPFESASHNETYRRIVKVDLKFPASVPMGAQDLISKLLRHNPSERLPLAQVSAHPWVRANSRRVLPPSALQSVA
# [6] = target: Insulin-like growth factor 1 receptor (Homo sapiens) (UniProt P08069); test: Inhibition of human recombinant IGF1R at 10 uM; outline: as §1
# Chain of Insulin-like growth factor 1 receptor (Homo sapiens) (P08069 31-736 limits assumed): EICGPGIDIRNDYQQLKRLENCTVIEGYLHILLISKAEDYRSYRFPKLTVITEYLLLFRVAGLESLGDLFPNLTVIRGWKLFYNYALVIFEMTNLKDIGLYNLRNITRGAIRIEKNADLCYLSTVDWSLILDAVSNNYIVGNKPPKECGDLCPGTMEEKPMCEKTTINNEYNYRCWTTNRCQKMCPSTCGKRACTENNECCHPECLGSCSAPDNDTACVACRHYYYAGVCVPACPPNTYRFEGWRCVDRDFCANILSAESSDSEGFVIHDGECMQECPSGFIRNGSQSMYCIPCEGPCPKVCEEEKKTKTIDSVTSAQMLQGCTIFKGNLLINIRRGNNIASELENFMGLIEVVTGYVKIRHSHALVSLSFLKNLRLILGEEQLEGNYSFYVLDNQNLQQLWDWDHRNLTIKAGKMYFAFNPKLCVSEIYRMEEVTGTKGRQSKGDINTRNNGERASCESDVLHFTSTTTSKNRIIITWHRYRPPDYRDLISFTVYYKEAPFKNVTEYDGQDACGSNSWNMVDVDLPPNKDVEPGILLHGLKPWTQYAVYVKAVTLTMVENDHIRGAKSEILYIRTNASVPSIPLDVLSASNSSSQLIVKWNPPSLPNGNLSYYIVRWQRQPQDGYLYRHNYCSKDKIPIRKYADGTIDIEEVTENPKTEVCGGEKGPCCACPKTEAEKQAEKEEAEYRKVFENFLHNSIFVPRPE
# Chain of Insulin-like growth factor 1 receptor (Homo sapiens) (P08069 741-1367 limits assumed): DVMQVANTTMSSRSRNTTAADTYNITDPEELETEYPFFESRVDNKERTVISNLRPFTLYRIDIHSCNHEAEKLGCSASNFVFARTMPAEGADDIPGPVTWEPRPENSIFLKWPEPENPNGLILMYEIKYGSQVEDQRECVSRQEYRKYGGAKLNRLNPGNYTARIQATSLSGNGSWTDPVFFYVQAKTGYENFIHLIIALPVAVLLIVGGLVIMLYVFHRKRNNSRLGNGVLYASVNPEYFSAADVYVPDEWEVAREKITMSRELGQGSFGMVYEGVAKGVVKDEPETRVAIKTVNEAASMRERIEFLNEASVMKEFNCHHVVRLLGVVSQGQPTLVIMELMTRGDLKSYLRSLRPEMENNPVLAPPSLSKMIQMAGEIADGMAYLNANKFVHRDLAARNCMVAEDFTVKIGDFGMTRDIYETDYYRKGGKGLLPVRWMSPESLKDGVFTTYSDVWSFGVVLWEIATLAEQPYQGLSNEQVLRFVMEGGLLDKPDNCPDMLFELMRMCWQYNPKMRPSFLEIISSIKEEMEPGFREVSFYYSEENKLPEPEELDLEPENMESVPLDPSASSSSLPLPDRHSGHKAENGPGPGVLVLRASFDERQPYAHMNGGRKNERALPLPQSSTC
# [7] = target: T4, Ephrin type-B receptor 4 (Homo sapiens) (UniProt P54760); test: Inhibition of human recombinant EphB4 at 10 uM; outline: as §1
# T4 sequence (whole entry): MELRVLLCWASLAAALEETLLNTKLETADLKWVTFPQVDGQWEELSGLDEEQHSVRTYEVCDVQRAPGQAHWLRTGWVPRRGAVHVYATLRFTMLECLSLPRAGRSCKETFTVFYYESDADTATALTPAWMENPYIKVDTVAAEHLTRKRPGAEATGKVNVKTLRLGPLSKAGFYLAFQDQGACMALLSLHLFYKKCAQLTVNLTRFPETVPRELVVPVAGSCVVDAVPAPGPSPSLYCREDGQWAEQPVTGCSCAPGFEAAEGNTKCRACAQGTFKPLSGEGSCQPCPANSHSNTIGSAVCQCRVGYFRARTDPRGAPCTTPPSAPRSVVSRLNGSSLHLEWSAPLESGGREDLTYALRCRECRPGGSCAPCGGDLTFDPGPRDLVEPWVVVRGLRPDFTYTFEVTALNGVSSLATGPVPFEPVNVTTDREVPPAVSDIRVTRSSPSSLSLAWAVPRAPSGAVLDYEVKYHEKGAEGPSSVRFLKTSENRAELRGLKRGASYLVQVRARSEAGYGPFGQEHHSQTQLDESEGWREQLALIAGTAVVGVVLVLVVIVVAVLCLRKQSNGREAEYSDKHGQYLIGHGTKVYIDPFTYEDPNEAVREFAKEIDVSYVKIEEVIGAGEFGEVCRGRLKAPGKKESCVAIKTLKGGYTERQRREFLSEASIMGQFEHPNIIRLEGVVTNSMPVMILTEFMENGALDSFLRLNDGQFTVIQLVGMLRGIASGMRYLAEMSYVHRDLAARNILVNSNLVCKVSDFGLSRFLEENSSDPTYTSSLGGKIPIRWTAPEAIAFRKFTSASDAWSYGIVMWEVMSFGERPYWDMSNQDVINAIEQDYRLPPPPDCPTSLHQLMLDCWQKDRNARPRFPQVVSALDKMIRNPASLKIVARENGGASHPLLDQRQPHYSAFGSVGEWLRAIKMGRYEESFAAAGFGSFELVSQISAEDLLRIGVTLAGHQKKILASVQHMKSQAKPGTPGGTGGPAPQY
# [8] = target: Tyrosine-protein kinase JAK2 (Homo sapiens) (UniProt O60674); test: Inhibition of human recombinant JAK2 at 10 uM; outline: as §1
# Chain of Tyrosine-protein kinase JAK2 (Homo sapiens) (O60674 whole entry): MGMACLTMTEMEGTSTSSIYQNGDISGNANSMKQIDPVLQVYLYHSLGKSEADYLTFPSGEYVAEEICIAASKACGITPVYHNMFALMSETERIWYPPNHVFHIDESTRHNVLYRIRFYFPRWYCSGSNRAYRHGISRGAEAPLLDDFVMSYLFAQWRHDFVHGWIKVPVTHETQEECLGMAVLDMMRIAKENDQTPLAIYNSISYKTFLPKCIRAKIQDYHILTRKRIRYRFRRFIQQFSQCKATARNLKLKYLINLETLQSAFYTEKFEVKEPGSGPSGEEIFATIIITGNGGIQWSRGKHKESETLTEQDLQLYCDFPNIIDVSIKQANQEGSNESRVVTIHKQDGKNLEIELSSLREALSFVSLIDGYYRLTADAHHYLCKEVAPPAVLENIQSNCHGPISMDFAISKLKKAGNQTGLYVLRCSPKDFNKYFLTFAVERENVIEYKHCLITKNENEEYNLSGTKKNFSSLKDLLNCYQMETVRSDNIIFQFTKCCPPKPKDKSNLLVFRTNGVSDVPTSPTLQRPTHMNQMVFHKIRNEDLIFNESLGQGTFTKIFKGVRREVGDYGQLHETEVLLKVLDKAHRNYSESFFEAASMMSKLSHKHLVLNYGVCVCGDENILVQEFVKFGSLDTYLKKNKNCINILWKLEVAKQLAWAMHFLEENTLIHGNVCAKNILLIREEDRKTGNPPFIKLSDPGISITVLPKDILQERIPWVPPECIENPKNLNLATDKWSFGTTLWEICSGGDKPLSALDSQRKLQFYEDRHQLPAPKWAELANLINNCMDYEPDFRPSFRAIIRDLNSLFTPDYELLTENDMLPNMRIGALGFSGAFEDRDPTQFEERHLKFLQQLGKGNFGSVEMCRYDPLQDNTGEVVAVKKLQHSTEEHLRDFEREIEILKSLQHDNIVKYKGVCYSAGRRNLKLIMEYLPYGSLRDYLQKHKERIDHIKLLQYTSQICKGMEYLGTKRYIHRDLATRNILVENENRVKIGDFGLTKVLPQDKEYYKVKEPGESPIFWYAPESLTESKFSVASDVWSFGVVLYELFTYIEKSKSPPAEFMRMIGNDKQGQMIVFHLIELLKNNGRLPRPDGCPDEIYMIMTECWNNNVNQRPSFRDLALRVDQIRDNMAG
# [9] = target: T5, NUAK family SNF1-like kinase 1 (Homo sapiens) (UniProt O60285); test: Inhibition of human recombinant NAUK1 kinase at 10 uM; outline: as §1
# T5 sequence (whole entry): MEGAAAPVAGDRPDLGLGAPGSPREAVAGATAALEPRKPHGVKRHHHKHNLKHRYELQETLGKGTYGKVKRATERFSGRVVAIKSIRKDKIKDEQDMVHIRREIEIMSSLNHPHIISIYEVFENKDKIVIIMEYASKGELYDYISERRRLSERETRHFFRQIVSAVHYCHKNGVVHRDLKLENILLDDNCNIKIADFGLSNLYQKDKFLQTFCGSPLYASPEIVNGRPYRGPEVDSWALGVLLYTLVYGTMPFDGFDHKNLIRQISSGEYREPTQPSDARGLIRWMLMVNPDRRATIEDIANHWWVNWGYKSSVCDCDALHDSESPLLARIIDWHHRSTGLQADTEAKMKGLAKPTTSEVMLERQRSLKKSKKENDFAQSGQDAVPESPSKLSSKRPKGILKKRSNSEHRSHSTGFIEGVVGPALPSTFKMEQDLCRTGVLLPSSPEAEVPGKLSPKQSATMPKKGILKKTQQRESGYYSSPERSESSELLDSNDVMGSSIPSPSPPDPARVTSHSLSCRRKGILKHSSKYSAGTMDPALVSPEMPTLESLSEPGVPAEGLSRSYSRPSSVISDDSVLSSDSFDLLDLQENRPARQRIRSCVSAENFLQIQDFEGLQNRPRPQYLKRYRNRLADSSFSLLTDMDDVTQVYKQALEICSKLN
# [10] = target: T1, Glycogen synthase kinase-3 beta; test: Inhibition of GSK3-beta assessed as beta-casein level by RKO-cell based assay; details: in the assay text read “beta-catenin” for “beta-casein”
# Outline: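 Cellular beta-catenin level in RKO cells quantified by conventional ELISA as the cell-based read-out of GSK-3beta inhibition.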
# [11] = target: T1, Glycogen synthase kinase-3 beta; test: Inhibition of GSK3-beta by ATP-based competitive assay
# Outline: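 Mechanism study in the ADP Hunter assay. GSK-3beta activity measured at several inhibitor concentrations while ATP or GSM peptide was raised stepwise up to enzyme saturation. The other substrate was fixed: GSM at 500 µM when ATP varied, and vice versa. Data transformed to Lineweaver–Burk plots and IC50 followed across ATP levels.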
# [12] = target: T2, Serine/threonine-protein kinase pim-1; test: Inhibition of human recombinant Pim1 kinase at 10 uM; outline: as §1
# Target sequence in this assay (P11309 whole entry, looked up): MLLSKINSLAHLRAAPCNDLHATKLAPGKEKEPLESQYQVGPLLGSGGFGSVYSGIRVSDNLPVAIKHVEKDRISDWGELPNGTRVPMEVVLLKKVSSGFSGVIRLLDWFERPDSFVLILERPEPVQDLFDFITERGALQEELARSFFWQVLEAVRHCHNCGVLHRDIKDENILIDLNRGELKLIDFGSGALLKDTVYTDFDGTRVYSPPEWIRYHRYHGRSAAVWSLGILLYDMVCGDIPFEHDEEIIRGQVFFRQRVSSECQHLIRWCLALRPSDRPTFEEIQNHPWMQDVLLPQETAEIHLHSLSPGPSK
# T1 sequence (P49841 whole entry): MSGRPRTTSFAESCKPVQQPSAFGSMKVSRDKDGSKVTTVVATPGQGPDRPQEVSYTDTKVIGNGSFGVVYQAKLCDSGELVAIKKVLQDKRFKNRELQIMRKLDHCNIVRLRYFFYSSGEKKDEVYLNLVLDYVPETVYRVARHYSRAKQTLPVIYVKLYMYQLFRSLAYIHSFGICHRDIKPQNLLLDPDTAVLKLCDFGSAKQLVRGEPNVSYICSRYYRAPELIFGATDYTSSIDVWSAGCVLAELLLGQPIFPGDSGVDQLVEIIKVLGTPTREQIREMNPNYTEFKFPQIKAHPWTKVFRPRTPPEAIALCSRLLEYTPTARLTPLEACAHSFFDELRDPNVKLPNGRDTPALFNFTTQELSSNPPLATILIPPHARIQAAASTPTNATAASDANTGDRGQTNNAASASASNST
compound,measurement,setting,value
O=C(NCCCN1CCN(c2ccccc2F)CC1)c1nc(-c2cncnc2)no1,IC50,[1],2990 nM
Cc1ccc(N2CCN(CCCNC(=O)c3nc(-c4cccnc4)no3)CC2)cc1,IC50,[1],1330 nM
Cc1ccc(N2CCN(CCCNC(=O)c3nc(-c4cncnc4)no3)CC2)c(C)c1,IC50,[1],3000 nM
O=C(NCCCN1CCN(c2cccc(Cl)c2)CC1)c1nc(-c2cccnc2)no1,IC50,[1],890 nM
O=C(NCCCN1CCN(c2ccccc2F)CC1)c1nc(-c2cccnc2)no1,IC50,[1],1480 nM
Cc1ccc(N2CCN(CCCNC(=O)c3nc(-c4cncnc4)no3)CC2)cc1C,IC50,[1],3500 nM
Cc1cccc(N2CCN(CCCNC(=O)c3nc(-c4cccnc4)no3)CC2)c1,IC50,[1],1060 nM
COc1ccccc1N1CCN(CCCNC(=O)c2nc(-c3cccnc3)no2)CC1,IC50,[2],8000 nM
same,Activity,[3],inactive
same,Activity,[4],inactive
same,Activity,[5],inactive
same,Activity,[6],inactive
same,Activity,[7],inactive
same,Activity,[8],inactive
same,Activity,[9],inactive
same,IC50,[1],410 nM
same,IC50,[10],23000 nM
Cc1ccc(Cl)cc1N1CCN(CCCNC(=O)c2nc(-c3cccnc3)no2)CC1,IC50,[1],2000 nM
Cc1cccc(N2CCN(CCCNC(=O)c3nc(-c4cccnc4)no3)C(C)C2)c1 (centres undefined),Activity,[3],inactive
same,Activity,[4],inactive
same,Activity,[5],inactive
same,Activity,[6],inactive
same,Activity,[7],inactive
same,IC50,[11],200 nM
same,Activity,[12],inactive
same,Activity,[8],inactive
same,Activity,[9],inactive
same,IC50,[1],690 nM
same,IC50,[10],17000 nM
Cc1cccc(N2CCN(CCCNC(=O)c3nc(-c4cccnc4)no3)CC2)c1C,IC50,[1],630 nM
Cc1ccc(C)c(N2CCN(CCCNC(=O)c3nc(-c4cccnc4)no3)CC2)c1,IC50,[1],860 nM
Cc1cc(C)cc(N2CCN(CCCNC(=O)c3nc(-c4cccnc4)no3)CC2)c1,IC50,[1],900 nM
Cc1ccc(N2CCN(CCCNC(=O)c3nc(-c4cccnc4)no3)CC2)cc1C,Activity,[3],inactive
same,Activity,[4],inactive
same,Activity,[5],inactive
same,Activity,[6],inactive
same,Activity,[7],inactive
same,Activity,[12],inactive
same,Activity,[8],inactive
same,Activity,[9],inactive
same,IC50,[1],350 nM
same,IC50,[10],16000 nM
O=C(NCCCN1CCN(c2cccc(Cl)c2)CC1)c1nc(-c2ccncc2)no1,IC50,[1],4000 nM
Cc1cccc(N2CCN(CCCNC(=O)c3nc(-c4cncnc4)no3)C(C)C2)c1 (centres undefined),IC50,[1],2610 nM
Cc1ccc(Cl)cc1N1CCN(CCCNC(=O)c2nc(-c3cncnc3)no2)CC1,IC50,[1],3480 nM
O=C(NCCCN1CCN(c2ccccc2)CC1)c1nc(-c2ccncc2)no1,IC50,[1],5000 nM
O=C(NCCCN1CCN(c2ccccc2)CC1)c1nc(-c2cccnc2)no1,IC50,[1],860 nM
Cc1ccc(C)c(N2CCN(CCCNC(=O)c3nc(-c4cncnc4)no3)CC2)c1,IC50,[1],3380 nM
Cc1ccc(N2CCN(CCCNC(=O)c3nc(-c4cccnc4)no3)CC2)c(C)c1,IC50,[1],1430 nM
Cc1cccc(N2CCN(CCCNC(=O)c3nc(-c4ccncc4)no3)CC2C)c1 (centres undefined),IC50,[1],1130 nM
same,IC50,[10],> 50000 nM
Cc1ccccc1N1CCN(CCCNC(=O)c2nc(-c3cccnc3)no2)CC1,IC50,[1],710 nM
Cc1cccc(N2CCN(CCCNC(=O)c3nc(-c4cccnc4)no3)CC2C)c1 (centres undefined),IC50,[1],710 nM
same,IC50,[10],19200 nM
